# Data published in ChEMBL document CHEMBL3272221, “Phosphorus-nitrogen compounds. 21. Murine oncolytic and antifertility effect of adamantylaziridine compounds” (J Med Chem, 1978).
# Calls of active or inactive are those of the source. The rule behind the calls is not given here.
# Assays:
# L1210 [1] = assay: Antitumor activity against mouse L1210 cells allografted in mouse assessed as mean survival time at 10 mg/kg, ip after 9 days; format: functional; settings: route intraperitoneal
# Procedure, shortened: (§1)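 Mice bearing ip-implanted L1210 ascites cells dosed ip daily for 9 days, run by NCI contractors. Activity was expressed as % T/C, the mean survival time of treated over control animals as a percent, with >125% taken as active. Deaths at a given dose were recorded as toxicity.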
# [2] = Solubility of the compound in water; format: physicochemical; settings: buffer
# Procedure, shortened: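 Saturated aqueous solutions were shaken 23 h at 24 °C. The dissolved amount was determined gravimetrically after evaporation and drying at 70 °C.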
# Mus musculus [3] = assay: Antifertility activity in male Swiss albino mouse assessed as viable conceptus at 10 mg/kg, ip qd administered for 5 days followed by mating measured after 1 week; format: functional, organism-based; set-up: dose 10 mg/kg
# Procedure, shortened: (§2)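 Male Swiss albino mice, 4–6 per group, dosed ip or orally by gavage for five consecutive days (10, 15, 22.5 or 33.8 mg/kg), then serially mated with females over successive mating periods against control groups. Read-outs were nonpregnant/total females and viable/total conceptus per period. Student's t test versus control (p < 0.05) was used only for groups with at least two pregnant females.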
# Mus musculus [4] = assay: Antifertility activity in male Swiss albino mouse assessed as reduction of litter size at 10 mg/kg, po administered for 5 days followed by mating measured for 2 weeks; format: functional, organism-based; set-up: dose 10 mg/kg; procedure, shortened: as §2
# [5] = Octanol-water partition coefficient, log P of the compound; format: physicochemical
# Procedure, shortened: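 Shake-flask partitioning: 0.5 g solute in 50.0 mL each of 1-octanol and water, shaken 18 h at 24 °C. Layers were separated, filtered and evaporated (octanol removed as its water azeotrope), dried at 70 °C and weighed. Concentrations were determined gravimetrically.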
# Mus musculus [6] = assay: Toxicity in mouse allografted with mouse L1210 cells assessed as death at 20 mg/kg, ip; format: organism-based; set-up: dose 20 mg/kg, route intraperitoneal; settings: in vivo; procedure, shortened: as §1
# Mus musculus [7] = assay: Antifertility activity in male Swiss albino mouse assessed as nonpregnant female mouse at 10 mg/kg, ip qd administered for 5 days followed by mating measured after 3 weeks; format: functional, organism-based; set-up: dose 10 mg/kg; procedure, shortened: as §2
# Mus musculus [8] = assay: Antifertility activity in male Swiss albino mouse assessed as viable conceptus at 10 mg/kg, po qd administered for 5 days followed by mating measured after 4 weeks; format: functional, organism-based; set-up: dose 10 mg/kg; procedure, shortened: as §2
# Mus musculus [9] = assay: Antifertility activity in male Swiss albino mouse assessed as nonpregnant female mouse at 10 mg/kg, ip qd administered for 5 days followed by mating measured after 2 weeks; format: functional, organism-based; set-up: dose 10 mg/kg; procedure, shortened: as §2
# Mus musculus [10] = assay: Antifertility activity in male Swiss albino mouse assessed as nonpregnant female mouse at 33.8 mg/kg, ip qd administered for 5 days followed by mating measured after 1 week; format: functional, organism-based; set-up: dose 33.8 mg/kg; procedure, shortened: as §2
# Mus musculus [11] = assay: Antifertility activity in male Swiss albino mouse assessed as nonpregnant female mouse at 22.5 mg/kg, ip qd administered for 5 days followed by mating measured after 5 weeks; format: functional, organism-based; set-up: dose 22.5 mg/kg; procedure, shortened: as §2
# Mus musculus [12] = assay: Antifertility activity in male Swiss albino mouse assessed as nonpregnant female mouse at 33.8 mg/kg, ip qd administered for 5 days followed by mating measured after 4 weeks; format: functional, organism-based; set-up: dose 33.8 mg/kg; procedure, shortened: as §2
# Mus musculus [13] = assay: Antifertility activity in male Swiss albino mouse assessed as viable conceptus at 22.5 mg/kg, ip qd administered for 5 days followed by mating measured after 2 weeks; format: functional, organism-based; set-up: dose 22.5 mg/kg; procedure, shortened: as §2
# Mus musculus [14] = assay: Antifertility activity in male Swiss albino mouse assessed as viable conceptus at 10 mg/kg, ip qd administered for 5 days followed by mating measured after 4 weeks; format: functional, organism-based; set-up: dose 10 mg/kg; procedure, shortened: as §2
# Mus musculus [15] = assay: Antifertility activity in male Swiss albino mouse assessed as nonpregnant female mouse at 22.5 mg/kg, ip qd administered for 5 days followed by mating measured after 1 week; format: functional, organism-based; set-up: dose 22.5 mg/kg; procedure, shortened: as §2
# L1210 [16] = assay: Antitumor activity against mouse L1210 cells allografted in mouse assessed as mean survival time at 50 mg/kg, ip after 9 days; format: functional; settings: route intraperitoneal; procedure, shortened: as §1
# Mus musculus [17] = assay: Toxicity in mouse allografted with mouse L1210 cells assessed as death at 200 mg/kg, ip; format: organism-based; set-up: dose 200 mg/kg, route intraperitoneal; settings: in vivo; procedure, shortened: as §1
# Mus musculus [18] = assay: Antifertility activity in male Swiss albino mouse assessed as nonpregnant female mouse at 33.8 mg/kg, ip qd administered for 5 days followed by mating measured after 5 weeks; format: functional, organism-based; set-up: dose 33.8 mg/kg; procedure, shortened: as §2
# Mus musculus [19] = assay: Antifertility activity in male Swiss albino mouse assessed as viable conceptus at 15 mg/kg, ip administered for 5 days followed by mating measured after 5 weeks; format: functional, organism-based; set-up: dose 15 mg/kg; procedure, shortened: as §2
# Mus musculus [20] = assay: Antifertility activity in male Swiss albino mouse assessed as nonpregnant female mouse at 33.8 mg/kg, ip qd administered for 5 days followed by mating measured after 3 weeks; format: functional, organism-based; set-up: dose 33.8 mg/kg; procedure, shortened: as §2
# Mus musculus [21] = assay: Antifertility activity in male Swiss albino mouse assessed as viable conceptus at 22.5 mg/kg, ip qd administered for 5 days followed by mating measured after 3 weeks; format: functional, organism-based; set-up: dose 22.5 mg/kg; procedure, shortened: as §2
# Mus musculus [22] = assay: Antifertility activity in male Swiss albino mouse assessed as nonpregnant female mouse at 15 mg/kg, po qd administered for 5 days followed by mating measured after 5 weeks; format: functional, organism-based; set-up: dose 15 mg/kg; procedure, shortened: as §2
# Mus musculus [23] = assay: Antifertility activity in male Swiss albino mouse assessed as nonpregnant female mouse at 22.5 mg/kg, po qd administered for 5 days followed by mating measured after 3 weeks; format: functional, organism-based; set-up: dose 22.5 mg/kg; procedure, shortened: as §2
# Mus musculus [24] = assay: Antifertility activity in male Swiss albino mouse assessed as nonpregnant female mouse at 33.8 mg/kg, po qd administered for 5 days followed by mating measured after 1 week; format: functional, organism-based; set-up: dose 33.8 mg/kg; procedure, shortened: as §2
# Mus musculus [25] = assay: Antifertility activity in male Swiss albino mouse assessed as nonpregnant female mouse at 10 mg/kg, […] administered for 5 days followed by mating measured after 1 week; format: functional, organism-based; set-up: dose 10 mg/kg; procedure, shortened: as §2
# Mus musculus [26] = assay: Antifertility activity in male Swiss albino mouse assessed as nonpregnant female mouse at 15 mg/kg, ip qd administered for 5 days followed by mating measured after 1 week; format: functional, organism-based; set-up: dose 15 mg/kg; procedure, shortened: as §2
# Mus musculus [27] = assay: Antifertility activity in male Swiss albino mouse assessed as viable conceptus at 10 mg/kg, ip administered for 5 days followed by mating measured after 5 weeks; format: functional, organism-based; set-up: dose 10 mg/kg; procedure, shortened: as §2
# Mus musculus [28] = assay: Antifertility activity in male Swiss albino mouse assessed as viable conceptus at 33.8 mg/kg, po qd administered for 5 days followed by mating measured after 3 weeks; format: functional, organism-based; set-up: dose 33.8 mg/kg; procedure, shortened: as §2
# Mus musculus [29] = assay: Antifertility activity in male Swiss albino mouse assessed as nonpregnant female mouse at 10 mg/kg, ip qd administered for 5 days followed by mating measured after 4 weeks; format: functional, organism-based; set-up: dose 10 mg/kg; procedure, shortened: as §2
# Mus musculus [30] = assay: Antifertility activity in male Swiss albino mouse assessed as nonpregnant female mouse at 15 mg/kg, po qd administered for 5 days followed by mating measured after 1 week; format: functional, organism-based; set-up: dose 15 mg/kg; procedure, shortened: as §2
# Mus musculus [31] = assay: Antifertility activity in male Swiss albino mouse assessed as nonpregnant female mouse at 33.8 mg/kg, po qd administered for 5 days followed by mating measured after 5 weeks; format: functional, organism-based; set-up: dose 33.8 mg/kg; procedure, shortened: as §2
# Mus musculus [32] = assay: Antifertility activity in male Swiss albino mouse assessed as viable conceptus at 10 mg/kg, ip qd administered for 5 days followed by mating measured after 3 weeks; format: functional, organism-based; set-up: dose 10 mg/kg; procedure, shortened: as §2
# Mus musculus [33] = assay: Antifertility activity in male Swiss albino mouse assessed as nonpregnant female mouse at 22.5 mg/kg, po qd administered for 5 days followed by mating measured after 5 weeks; format: functional, organism-based; set-up: dose 22.5 mg/kg; procedure, shortened: as §2
# Mus musculus [34] = assay: Antifertility activity in male Swiss albino mouse assessed as nonpregnant female mouse at 33.8 mg/kg, ip qd administered for 5 days followed by mating measured after 2 weeks; format: functional, organism-based; set-up: dose 33.8 mg/kg; procedure, shortened: as §2
smiles,measurement,setting,value
O=P(NC12CC3CC(CC(C3)C1)C2)(N1CC1)N1CC1,T/C,L1210 [1],244%
same,solubility,[2],0.13%
same,Activity,Mus musculus [3],Active
same,Activity,Mus musculus [4],Active
same,logP,[5],1.45
same,Activity,Mus musculus [6],Toxic
same,Activity,Mus musculus [7],Active
same,Activity,Mus musculus [8],inactive
O=P(N1CC1)(N1CC1)C12CC3CC(CC(C3)C1)C2,Activity,Mus musculus [9],inactive
same,Activity,Mus musculus [10],Active
same,Activity,Mus musculus [11],inactive
same,Activity,Mus musculus [12],Active
same,Activity,Mus musculus [13],inactive
same,Activity,Mus musculus [14],inactive
same,Activity,Mus musculus [15],Active
same,T/C,L1210 [16],243%
same,Activity,Mus musculus [17],Toxic
same,Activity,Mus musculus [18],Active
same,Activity,Mus musculus [19],inactive
same,Activity,Mus musculus [20],Active
same,Activity,Mus musculus [21],Active
same,Activity,Mus musculus [22],inactive
same,Activity,Mus musculus [23],inactive
same,solubility,[2],0.94%
same,Activity,Mus musculus [24],inactive
same,Activity,Mus musculus [25],inactive
same,Activity,Mus musculus [26],Active
same,Activity,Mus musculus [3],Active
same,Activity,Mus musculus [27],inactive
same,Activity,Mus musculus [28],inactive
same,logP,[5],0.88
same,Activity,Mus musculus [29],inactive
same,Activity,Mus musculus [30],inactive
same,Activity,Mus musculus [31],inactive
same,Activity,Mus musculus [32],inactive
same,Activity,Mus musculus [33],inactive
same,Activity,Mus musculus [34],Active
